Measured values from ChEMBL document CHEMBL4396969, “Discovery of IACS-8803 and IACS-8779, potent agonists of stimulator of interferon genes (STING) with robust systemic antitumor efficacy” (Bioorg Med Chem Lett, 2019).
The source made the active and inactive calls. The rule behind the calls is not given here.

Columns and labels:
[1] = target: T1, Stimulator of interferon genes protein (Mus musculus) (UniProt Q3TBT3); test: Agonist activity at STING in mouse J774 cells assessed as stimulation of IRF3 pathway measured after 20 hrs by luciferase reporter gene assay; type: cell-based
T1 sequence (whole entry): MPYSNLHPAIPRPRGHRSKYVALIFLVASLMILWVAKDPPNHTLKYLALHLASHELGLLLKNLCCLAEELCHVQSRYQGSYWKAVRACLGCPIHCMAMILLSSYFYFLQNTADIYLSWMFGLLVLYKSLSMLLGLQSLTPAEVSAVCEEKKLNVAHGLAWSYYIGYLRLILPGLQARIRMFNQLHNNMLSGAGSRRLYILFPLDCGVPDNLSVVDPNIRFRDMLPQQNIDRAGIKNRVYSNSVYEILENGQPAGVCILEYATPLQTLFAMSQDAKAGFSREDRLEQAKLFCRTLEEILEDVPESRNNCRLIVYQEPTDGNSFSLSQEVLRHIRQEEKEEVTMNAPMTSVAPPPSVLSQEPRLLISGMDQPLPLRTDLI
Procedure, shortened: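 J774-Dual reporter cells (stably carrying inducible NF-kB and IRF3 reporter constructs), 5×10^4 per well, given CDN at 1 µg/mL for 20 hours; IRF3 pathway activity read by luciferase assay.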

Mus musculus [2] = test: Antitumor activity against mouse B16-OVA cells implanted in mouse assessed as higher number of mouse cured of tumors at 10 ug administered intratumorally on day 6, 9 and 12 post implantation; type: functional, cell-based
Procedure, shortened: (§1)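 Mice (n=5 per group) implanted bilaterally with 1×10^5 B16-Ova cells; 10 µg CDN injected intratumorally into one flank only on days 6, 9 and 12 post implantation. Tumor regression followed in injected and contralateral untreated flanks; cure of both tumors recorded.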

Mus musculus [3] = test: Antitumor activity against mouse B16-OVA cells implanted in mouse assessed as tumour regression in injected flank at 10 ug administered intratumorally on day 6, 9 and 12 post implantation; type: functional, cell-based; procedure, shortened: as §1
Mus musculus [4] = test: Antitumor activity against mouse B16-OVA cells implanted in mouse assessed as tumour regression in contralateral flank at 10 ug administered intratumorally on day 6, 9 and 12 post implantation; type: functional, cell-based; procedure, shortened: as §1

| Compound | Activity [1] | Activity (Mus musculus [2]) | Activity (Mus musculus [3]) | Activity (Mus musculus [4]) |
| --- | --- | --- | --- | --- |
| Nc1ncnc2c1ccn2[C@@H]1O[C@@H]2CO[P@@](=O)(S)O[C@H]3[C@@H](O)[C@H](n4cnc5c(N)ncnc54)O[C@@H]3CO[P@](=O)(S)O[C@@H]1[C@@H]2O | Active |  |  |  |
| Nc1ncnc2c1ccn2[C@@H]1O[C@@H]2CO[P@](=O)(S)O[C@@H]3[C@H](O)[C@@H](CO[P@@](=O)(S)O[C@H]2[C@H]1O)O[C@H]3n1cnc2c(N)ncnc21 | Active |  |  |  |
| Nc1nc2c(ncn2[C@@H]2O[C@@H]3COP(=O)(O)O[C@H]4[C@@H](O)[C@H](n5cnc6c(N)ncnc65)O[C@@H]4COP(=O)(O)O[C@@H]2[C@@H]3O)c(=O)[nH]1 |  | Active | Active | Active |

Further lines, with some results ahead:

| Activity [1] | Compound | Activity (Mus musculus [2]) | Activity (Mus musculus [3]) | Activity (Mus musculus [4]) |
| --- | --- | --- | --- | --- |
| Active | Nc1ncnc2c1ccn2[C@@H]1O[C@@H]2CO[P@@](=O)(S)O[C@@H]3[C@H](O)[C@@H](CO[P@@](=O)(S)O[C@H]2[C@H]1O)O[C@H]3n1cnc2c(N)ncnc21 | Active | Active | Active |
| Active | Nc1ncnc2c1ncn2[C@@H]1O[C@@H]2CO[P@](=O)(S)O[C@@H]3[C@H](O)[C@@H](CO[P@@](=O)(S)O[C@H]2[C@H]1F)O[C@H]3n1cnc2c(N)ncnc21 |  |  |  |
| Active | Nc1ncnc2c1ccn2[C@@H]1O[C@@H]2CO[P@@](=O)(S)O[C@H]3[C@@H](O)[C@H](n4cnc5c(N)ncnc54)O[C@@H]3CO[P@@](=O)(S)O[C@@H]1[C@@H]2O |  |  |  |
| Active | Nc1ncnc2c1ncn2[C@@H]1O[C@@H]2CO[P@@](=O)(S)O[C@@H]3[C@H](O)[C@@H](CO[P@@](=O)(S)O[C@H]2[C@H]1F)O[C@H]3n1cnc2c(N)ncnc21 | Active | Active | Active |
